Measurements published in ChEMBL document CHEMBL1135893, “Synthesis and mode of action of hydrophobic derivatives of the glycopeptide antibiotic eremomycin and des-(N-methyl-D-leucyl)eremomycin against glycopeptide-sensitive and -resistant bacteria” (J Med Chem, 2002).

Columns and labels:
Enterococcus faecalis [1] = experiment: Antibacterial activity evaluated as minimum inhibitory concentration against 560 Enterococcus faecalis (GRE); format: functional
How it was run: (§1)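 Broth microdilution in Mueller Hinton broth per NCCLS procedure; repeat results usually identical, always within 2-fold. GISA strains 3797 (HIP-5836 New Jersey) and 3798 (HIP-5827 Michigan); 533 S. epidermidis and 602 S. haemolyticus are clinical isolates; vancomycin-resistant enterococci have confirmed genotype.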

[2] = test system: Staphylococcus haemolyticus; experiment: Antibacterial activity evaluated as minimum inhibitory concentration against 602 Staphylococcus haemolyticus; parameters: unit not given beside the values
Staphylococcus aureus [3] = experiment: Antibacterial activity evaluated as minimum inhibitory concentration against 3797 Staphylococcus aureus (GISA); format: functional; parameters: unit not given beside the values; how it was run: as §1
Staphylococcus aureus [4] = experiment: Antibacterial activity evaluated as minimum inhibitory concentration against 3798 Staphylococcus aureus (GISA); format: functional; parameters: unit not given beside the values; how it was run: as §1
Enterococcus faecalis [5] = experiment: Antibacterial activity evaluated as minimum inhibitory concentration against 559 Enterococcus faecalis (GSE); format: functional; parameters: unit not given beside the values; how it was run: as §1
Enterococcus faecium [6] = experiment: Antibacterial activity evaluated as minimum inhibitory concentration against 568 Enterococcus faecium (GSE); format: functional; how it was run: as §1
Enterococcus faecium [7] = experiment: Antibacterial activity evaluated as minimum inhibitory concentration against 569 Enterococcus faecium (GRE); format: functional; how it was run: as §1
[8] = test system: Staphylococcus epidermidis; experiment: Antibacterial activity evaluated as minimum inhibitory concentration against 533 Staphylococcus epidermidis; format: functional; how it was run: as §1
Nucleic Acid [9] = experiment: Ratio UDP-MurNAc-tetrapeptide to UDP-MurNAc-Pentapeptide; format: nucleic-acid assay
Nucleic Acid [10] = experiment: Inhibition of the peptidoglycan synthesis in the absence of dipeptide bonding using UDP-MurNAc-pentapeptide; format: nucleic-acid assay
How it was run: (§2)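 Peptidoglycan synthesis run on filter plates with E. coli OV58 (pTA9) membranes, UDP-MurNAc-pentapeptide or UDP-MurNAc-tetrapeptide plus UDP-N-acetyl-[14C]-D-glucosamine as substrates; radiolabel incorporation into peptidoglycan measured. IC50 from at least six drug concentrations in duplicate, fitted by four-parameter logistic nonlinear regression.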

Nucleic Acid [11] = experiment: Inhibition of the peptidoglycan synthesis in the absence of dipeptide bonding using UDP-MurNAc-tetrapeptide; format: nucleic-acid assay; how it was run: as §2

Compound	MIC (Enterococcus faecalis [1])	MIC (Staphylococcus aureus [3])	MIC (Staphylococcus aureus [4])	MIC (Enterococcus faecalis [5])	MIC (Enterococcus faecium [6])	MIC (Enterococcus faecium [7])	MIC [8]	Ratio (Nucleic Acid [9])	IC50 (Nucleic Acid [10]) [nM]	IC50 (Nucleic Acid [11]) [nM]	MIC [2]
CCCCCCCCCCN[C@]1(C)C[C@H](O[C@@H]2[C@H](Oc3c4cc5cc3Oc3ccc(cc3Cl)[C@@H](O)[C@@H](N)C(=O)N[C@@H](CC(N)=O)C(=O)N[C@H]5C(=O)N[C@H]3C(=O)N[C@H](C(=O)N[C@H](C(=O)O)c5cc(O)cc(O)c5-c5cc3ccc5O)[C@H](O[C@H]3C[C@@](C)(N)[C@@H](O)[C@@H](C)O3)c3cccc(c3)O4)O[C@@H](CO)[C@H](O)[C@H]2O)O[C@H](C)[C@@H]1O	16	8	16	8	8	16	4				8
CN[C@H](CC(C)C)C(=O)N[C@H]1C(=O)N[C@@H](CC(N)=O)C(=O)N[C@H]2C(=O)N[C@H]3C(=O)N[C@H](C(=O)N[C@H](C(=O)O)c4cc(O)c(CNCc5ccc(-c6ccc(Cl)cc6)cc5)c(O)c4-c4cc3ccc4O)[C@H](O[C@H]3C[C@@](C)(N)[C@@H](O)[C@@H](C)O3)c3cccc(c3)Oc3cc2cc(c3O[C@@H]2O[C@@H](CO)[C@H](O)[C@@H](O)[C@@H]2O[C@H]2C[C@@](C)(N)[C@@H](O)[C@@H](C)O2)Oc2ccc(cc2Cl)[C@H]1O	16	2	2	1	1	8	0.5				0.25
CN[C@@H](CC(C)C)C(=O)N[C@H]1C(=O)N[C@@H](CC(N)=O)C(=O)N[C@H]2C(=O)N[C@H]3C(=O)N[C@H](C(=O)N[C@H](C(=O)O)c4cc(O)cc(O)c4-c4cc3ccc4O)[C@H](O[C@H]3C[C@@](C)(N)[C@@H](O)[C@@H](C)O3)c3cccc(c3)Oc3cc2cc(c3O[C@@H]2O[C@@H](CO)[C@H](O)[C@@H](O)[C@@H]2O[C@H]2C[C@@](C)(NCc3ccc(-c4ccc(Cl)cc4)cc3)[C@@H](O)[C@@H](C)O2)Oc2ccc(cc2Cl)[C@H]1O								23	120	2700	
C[C@H]1O[C@@H](O[C@@H]2[C@H](Oc3c4cc5cc3Oc3ccc(cc3Cl)[C@@H](O)[C@@H](N)C(=O)N[C@@H](CC(N)=O)C(=O)N[C@H]5C(=O)N[C@H]3C(=O)N[C@H](C(=O)N[C@H](C(=O)O)c5cc(O)cc(O)c5-c5cc3ccc5O)[C@H](O[C@H]3C[C@@](C)(N)[C@@H](O)[C@@H](C)O3)c3cccc(c3)O4)O[C@@H](CO)[C@H](O)[C@H]2O)C[C@@](C)(NCc2ccc(-c3ccc(Cl)cc3)cc2)[C@H]1O	8	8	8	4	4	8	4	1.2	7700	9200	4
CCCCCCCCCCNC(=O)[C@H]1NC(=O)[C@H]2NC(=O)[C@H](NC(=O)[C@@H]3NC(=O)[C@H](CC(N)=O)NC(=O)[C@H](N)[C@H](O)c4ccc(c(Cl)c4)Oc4cc3cc(c4O[C@@H]3O[C@@H](CO)[C@H](O)[C@@H](O)[C@@H]3O[C@H]3C[C@@](C)(N)[C@@H](O)[C@@H](C)O3)Oc3cccc(c3)[C@H]2O[C@H]2C[C@@](C)(N)[C@@H](O)[C@@H](C)O2)c2ccc(O)c(c2)-c2c(O)cc(O)cc21	4	4	8	2	2	2	0.5				1
CN[C@H](CC(C)C)C(=O)N[C@H]1C(=O)N[C@@H](CC(N)=O)C(=O)N[C@H]2C(=O)N[C@H]3C(=O)N[C@H](C(=O)N[C@H](C(=O)NCc4ccc(-c5ccc(Cl)cc5)cc4)c4cc(O)cc(O)c4-c4cc3ccc4O)[C@H](O[C@H]3C[C@@](C)(N)[C@@H](O)[C@@H](C)O3)c3cccc(c3)Oc3cc2cc(c3O[C@@H]2O[C@@H](CO)[C@H](O)[C@@H](O)[C@@H]2O[C@H]2C[C@@](C)(N)[C@@H](O)[C@@H](C)O2)Oc2ccc(cc2Cl)[C@H]1O	4	4	4	2	1	4	2				1
C[C@H]1O[C@@H](O[C@@H]2[C@H](Oc3c4cc5cc3Oc3ccc(cc3Cl)[C@@H](O)[C@@H](N)C(=O)N[C@@H](CC(N)=O)C(=O)N[C@H]5C(=O)N[C@H]3C(=O)N[C@H](C(=O)N[C@H](C(=O)NCc5ccc(-c6ccc(Cl)cc6)cc5)c5cc(O)cc(O)c5-c5cc3ccc5O)[C@H](O[C@H]3C[C@@](C)(N)[C@@H](O)[C@@H](C)O3)c3cccc(c3)O4)O[C@@H](CO)[C@H](O)[C@H]2O)C[C@@](C)(N)[C@H]1O	4	8	8	4	4	2	4				4
CN[C@H](CC(C)C)C(=O)N[C@H]1C(=O)N[C@@H](CC(N)=O)C(=O)N[C@H]2C(=O)N[C@H]3C(=O)N[C@H](C(=O)N[C@H](C(=O)O)c4cc(O)cc(O)c4-c4cc3ccc4O)[C@H](O[C@H]3C[C@@](C)(N)[C@@H](O)[C@@H](C)O3)c3cccc(c3)Oc3cc2cc(c3O[C@@H]2O[C@@H](CO)[C@H](O)[C@@H](O)[C@@H]2O[C@H]2C[C@@](C)(NCc3ccc(-c4ccc(Cl)cc4)cc3)[C@@H](O)[C@@H](C)O2)Oc2ccc(cc2Cl)[C@H]1O	8	4	4	4	2	4	2				4

The next lines start with results.

MIC (Enterococcus faecalis [1])	MIC (Staphylococcus aureus [3])	MIC (Staphylococcus aureus [4])	MIC (Enterococcus faecalis [5])	MIC (Enterococcus faecium [6])	MIC (Enterococcus faecium [7])	MIC [8]	Ratio (Nucleic Acid [9])	IC50 (Nucleic Acid [10]) [nM]	IC50 (Nucleic Acid [11]) [nM]	Compound	MIC [2]
>128	64	64	16	16	>128	16				C[C@H]1O[C@@H](O[C@@H]2[C@H](Oc3c4cc5cc3Oc3ccc(cc3Cl)[C@@H](O)[C@@H](N)C(=O)N[C@@H](CC(N)=O)C(=O)N[C@H]5C(=O)N[C@H]3C(=O)N[C@H](C(=O)N[C@H](C(=O)O)c5cc(O)cc(O)c5-c5cc3ccc5O)[C@H](O[C@H]3C[C@@](C)(N)[C@@H](O)[C@@H](C)O3)c3cccc(c3)O4)O[C@@H](CO)[C@H](O)[C@H]2O)C[C@@](C)(N)[C@H]1O	16
>128	8	8	0.25	0.25	>128	0.25				CN[C@H](CC(C)C)C(=O)N[C@H]1C(=O)N[C@@H](CC(N)=O)C(=O)N[C@H]2C(=O)N[C@H]3C(=O)N[C@H](C(=O)N[C@H](C(=O)O)c4cc(O)cc(O)c4-c4cc3ccc4O)[C@H](O[C@H]3C[C@@](C)(N)[C@@H](O)[C@@H](C)O3)c3cccc(c3)Oc3cc2cc(c3O[C@@H]2O[C@@H](CO)[C@H](O)[C@@H](O)[C@@H]2O[C@H]2C[C@@](C)(N)[C@@H](O)[C@@H](C)O2)Oc2ccc(cc2Cl)[C@H]1O	0.25
							> 2300	300	> 640000	CN[C@@H](CC(C)C)C(=O)N[C@H]1C(=O)N[C@@H](CC(N)=O)C(=O)N[C@H]2C(=O)N[C@H]3C(=O)N[C@H](C(=O)N[C@H](C(=O)O)c4cc(O)cc(O)c4-c4cc3ccc4O)[C@H](O[C@H]3C[C@@](C)(N)[C@@H](O)[C@@H](C)O3)c3cccc(c3)Oc3cc2cc(c3O[C@@H]2O[C@@H](CO)[C@H](O)[C@@H](O)[C@@H]2O[C@H]2C[C@@](C)(N)[C@@H](O)[C@@H](C)O2)Oc2ccc(cc2Cl)[C@H]1O	
4	4	4	1	0.5	2	0.13	5	1300	6400	CCCCCCCCCCNC(=O)[C@H]1NC(=O)[C@H]2NC(=O)[C@H](NC(=O)[C@@H]3NC(=O)[C@H](CC(N)=O)NC(=O)[C@H](NC(=O)[C@@H](CC(C)C)NC)[C@H](O)c4ccc(c(Cl)c4)Oc4cc3cc(c4O[C@@H]3O[C@@H](CO)[C@H](O)[C@@H](O)[C@@H]3O[C@H]3C[C@@](C)(N)[C@@H](O)[C@@H](C)O3)Oc3cccc(c3)[C@H]2O[C@H]2C[C@@](C)(N)[C@@H](O)[C@@H](C)O2)c2ccc(O)c(c2)-c2c(O)cc(O)cc21	0.13
8	2	2	0.5	0.5	8	0.25				CCCCCCCCCCNCc1c(O)cc2c(c1O)-c1cc(ccc1O)[C@H]1NC(=O)[C@@H]3NC(=O)[C@H](CC(N)=O)NC(=O)[C@H](NC(=O)[C@@H](CC(C)C)NC)[C@H](O)c4ccc(c(Cl)c4)Oc4cc3cc(c4O[C@@H]3O[C@@H](CO)[C@H](O)[C@@H](O)[C@@H]3O[C@H]3C[C@@](C)(N)[C@@H](O)[C@@H](C)O3)Oc3cccc(c3)[C@@H](O[C@H]3C[C@@](C)(N)[C@@H](O)[C@@H](C)O3)[C@H](NC1=O)C(=O)N[C@@H]2C(=O)O	0.25
